Measured values from PubChem BioAssay AID463170 (The Scripps Research Institute Molecular Screening Center, 2010).
Calls of active or inactive are those of the source.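 How the source made its calls: active means fold change of 10 or more over vehicle in p21 reporter light; inactive means fold change below 10.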

Target: Cyclin-dependent kinase inhibitor 1 (Homo sapiens) (UniProt P38936)
Assay: p21 (CDKN1A) degradation inhibitors, late-stage follow-up, selectivity assay for Wee1 degradation inhibitor project, cell-based, HeLa, luciferase fusion, luminescence, powder samples (AID 463170)
Details: at 0.1 µM, stronger effect = higher value
Method in brief: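 assay system = HeLa cells transiently expressing a p21-luciferase fusion reporter | schedule = 20 h compound treatment, 37 °C | signal = luminescence of p21-luciferase | evaluation = mean fold change versus DMSO | repeats = four replicate wells per compound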

Sequence of Cyclin-dependent kinase inhibitor 1 (Homo sapiens) (P38936 whole entry, looked up, the tested form may be a part): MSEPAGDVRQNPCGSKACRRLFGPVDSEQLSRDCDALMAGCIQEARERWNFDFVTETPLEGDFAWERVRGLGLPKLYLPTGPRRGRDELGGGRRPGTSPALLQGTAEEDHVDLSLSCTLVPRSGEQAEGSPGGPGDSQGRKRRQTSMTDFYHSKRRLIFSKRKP

| Compound | fold change |
| --- | --- |
| O=[N+]([O-])c1cccc2[nH]c(CNc3nc(N4CCOCC4)nc4c3ncn4-c3ccsc3)nc12 | 3.41 (inactive) |
| c1ccc2[nH]c(CNc3nc(N4CCOCC4)nc4c3ncn4-c3ccsc3)nc2c1 | 2.23 (inactive) |
